Experimental data published in ChEMBL document CHEMBL1132176, “Novel A,B,E-ring-modified camptothecins displaying high lipophilicity and markedly improved human blood stabilities” (J Med Chem, 1999).

Tests used:
[1] = Stability parameter for the compound at a concentration of 1 uM in red blood cells(RBC) after 3h; type: ADME, cell-based; conditions: read-out: Lactone
Summary of the method: (§1)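 Lactone-to-carboxylate hydrolysis followed by HPLC; drug at 1 μM incubated at 37 °C for 3 h in human whole blood, plasma, or PBS (pH 7.4) with or without physiologically relevant levels of HSA or albumin-free RBCs ((5 ± 1) × 10^6 cell/μL). Plasma continuously aerated with blood gas to hold pH 7.5 ± 0.1. Blood kept at 5 °C before start. Value is % lactone remaining.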

[2] = Stability parameter for the compound at a concentration of 1 uM in whole human blood after 3h; type: ADME; conditions: read-out: Lactone; summary of the method: as §1
[3] = Stability parameter for the compound in human blood after 3h; type: ADME; conditions: read-out: Lactone
[4] = Equilibrium association (binding) constant interacting with Unilamellar Vesicles of electroneutral DMPC in PBSbuffer at pH 7.4 and 37 C; type: ADME
Summary of the method: (§2)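 Fluorescence anisotropy titration of 1 μM drug (lactone form) with small unilamellar vesicles, in PBS at pH 7.4 and 37 °C. Anisotropy was read about 1 min after adding drug at each lipid concentration to limit lactone hydrolysis. Adsorption isotherms were constructed, and K was taken from the slopes of double-reciprocal plots, with 10% uncertainty.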

[5] = Equilibrium association (binding) constant interacting with Unilamellar Vesicles of negatively charged DMPG in PBS buffer at pH 7.4 and 37 C; type: ADME; summary of the method: as §2
[6] = Stability parameter for the compound at a concentration of 1 uM in human serum albumin(HSA) after 3h; type: ADME; conditions: read-out: Lactone; summary of the method: as §1
[7] = Stability parameter for the compound at a concentration of 1 uM in phosphate-buffered saline(PBS, pH 7.4) after 3h; type: physicochemical; conditions: read-out: Lactone; summary of the method: as §1
[8] = Stability parameter for the compound at a concentration of 1 uM in plasma after 3h; type: ADME, cell-free; conditions: read-out: Lactone; summary of the method: as §1
[9] = Stability parameter for the compound in mouse blood after 3h; type: ADME; conditions: read-out: Lactone
Summary of the method: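 Drug was incubated in mouse blood at pH 7.4 and 37 °C for 3 h. Blood was kept at 5 °C after drawing and before the start. The percent lactone remaining was measured by HPLC.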

| SMILES | remaining at 3 h, 1 µM [1] [%] | remaining at 3 h, 1 µM [2] [%] | remaining at 3 h [3] [%] | K DMPC [4] [M⁻¹] | K DMPG [5] [M⁻¹] | remaining at 3 h, 1 µM [6] [%] | remaining at 3 h, 1 µM [7] [%] | remaining at 3 h, 1 µM [8] [%] | remaining at 3 h [9] [%] |
| --- | --- | --- | --- | --- | --- | --- | --- | --- | --- |
| CCC1(O)CC(=O)OCc2c1cc1n(c2=O)Cc2c-1nc1ccccc1c2[Si](C)(C)C(C)(C)C (stereo unspecified) | 92 | 86.6 | 87 | 14000 | 19000 | 88.1 | 84.9 | 85 | 80 |
| CCC1(O)CC(=O)OCc2c1cc1n(c2=O)Cc2c-1nc1ccc(O)cc1c2[Si](C)(C)C(C)(C)C (stereo unspecified) | 88.5 | 84.9 | 85 | 8000 | 4000 | 82.9 | 83.1 | 61.5 | 70 |
| CCC1(O)CC(=O)OCc2c1cc1n(c2=O)Cc2c-1nc1ccc(N)cc1c2[Si](C)(C)C(C)(C)C (stereo unspecified) | 85.5 | 85.2 | 85 | 9000 | 9000 | 86.8 | 83.7 | 71.1 | 61 |
| CCC(O)(CC(=O)O)c1cc2n(c(=O)c1CO)Cc1c-2nc2ccc(N)cc2c1[Si](C)(C)C(C)(C)C (stereo unspecified) | – | – | – | 800 | 80 | – | – | – | – |
| CCC(O)(CC(=O)O)c1cc2n(c(=O)c1CO)Cc1c-2nc2ccc(O)cc2c1[Si](C)(C)C(C)(C)C (stereo unspecified) | – | – | – | 700 | 100 | – | – | – | – |
| CCC1(O)CC(=O)OCc2c1cc1n(c2=O)Cc2c-1nc1ccc(N)cc1c2[Si](C)(C)C (stereo unspecified) | 84.8 | 56.4 | 56 | 1400 | 800 | 81.4 | 82.8 | 40.3 | 72 |
| CC[C@@]1(O)C(=O)OCc2c1cc1n(c2=O)Cc2cc3ccccc3nc2-1 [CAMPTOTHECIN] | – | – | 7 | 100 | 100 | – | – | – | 20 |
| CC[C@@]1(O)C(=O)OCc2c1cc1n(c2=O)Cc2cc3c(CN(C)C)c(O)ccc3nc2-1 [TOPOTECAN] | – | – | – | 10 | 50 | – | – | – | – |
